Results reported in ChEMBL document CHEMBL1641440, “Virtual screening based identification of novel small-molecule inhibitors targeted to the HIV-1 capsid” (Bioorg Med Chem, 2011).
pIC50: −log10 of the molar value. Active and inactive are the calls of the source. The calls are words filed in the database; no cut-off is given here.

Legend:
[1] = test system: Human immunodeficiency virus 1; test: Antiviral activity against HIV1 3B infected in human MT2 cells assessed as inhibition of viral p24 antigen production after 4 days by ELISA; format: functional, organism-based; settings: Human immunodeficiency virus 1, 3B, MT2, 96 h
How it was run: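 MT-2 cells (1 × 10^4) infected with HIV-1 IIIB at 100 TCID50 (0.01 MOI) in RPMI 1640/10% FBS with graded inhibitor concentrations overnight; medium then replaced with fresh medium containing freshly prepared compound. On day 4 supernatant mixed 1:1 with 5% Triton X-100 and p24 measured by ELISA; IC50 = concentration giving 50% reduction in p24 production. Mean ± SD.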

[2] = test system: MT2; test: Cytotoxicity against human MT2 cells after 4 days by XTT assay; format: cell-based; settings: mt2, 96 h
How it was run: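 XTT assay run in parallel with the MT-2 antiviral assay, with medium in place of virus. Graded compound added to an equal volume of MT-2 cells (1 × 10^5 cells/mL), 37 °C for 4 days. Formazan read at 450 nm (reference 620 nm) 4 h after XTT addition; CC50 = concentration giving 50% cytotoxicity.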

[3] = target: Structural capsid protein (Human immunodeficiency virus 1) (UniProt Q76129); test: Binding affinity to HIV1 capsid protein assessed as decrease in formation of mature-like particles after 30 mins by electron microscopy
Structural capsid protein (Human immunodeficiency virus 1), sequence (Q76129 as listed by the source): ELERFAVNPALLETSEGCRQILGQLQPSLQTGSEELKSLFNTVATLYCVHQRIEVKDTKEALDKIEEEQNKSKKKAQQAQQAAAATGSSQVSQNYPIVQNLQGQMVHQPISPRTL
How it was run: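 Purified CA at 50 μM in Na2HPO4 buffer pH 8.0, without RNA, was incubated with inhibitor at 0.5 to 5 molar equivalents for 30 min at 4 °C. It was then dialysed overnight at 4 °C in the same buffer plus 100 mM NaCl. Samples were spotted on poly-L-lysine-treated grids, negatively stained with uranyl acetate and imaged by EM at 80 kV for tube-shaped particles.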

[4] = Selectivity index, ratio of CC50 for human MT2 cells to IC50 for HIV1 3B infected in human MT2 cells; format: functional
How it was run: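 IC50: MT-2 cells infected with HIV-1 IIIB (100 TCID50, 0.01 MOI) overnight with graded compound, then medium refreshed with compound; day-4 p24 measured by ELISA. […] Ratio is CC50/IC50.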

[5] = test system: Human immunodeficiency virus 1; test: Antiviral activity against HIV1 MN infected in human MT2 cells assessed as inhibition of viral p24 antigen production after 4 days by ELISA; format: functional, organism-based; settings: Human immunodeficiency virus 1, MN, MT2, 96 h
How it was run: (§1)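 MT-2 cells (1 × 10^4) were infected at 100 TCID50 (0.01 MOI) in RPMI 1640 with 10% FBS, with or without graded inhibitor concentrations, overnight. Medium was then replaced with fresh inhibitor-containing medium. On day 4, supernatant was mixed 1:1 with 5% Triton X-100 and p24 was measured by ELISA. IC50 is the concentration giving 50% reduction in p24.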

[6] = test system: Human immunodeficiency virus 1; test: Antiviral activity against HIV1 SF2 infected in human MT2 cells assessed as inhibition of viral p24 antigen production after 4 days by ELISA; format: functional, organism-based; settings: Human immunodeficiency virus 1, SF2, MT2, 96 h; how it was run: as §1
[7] = test system: Human immunodeficiency virus 1; test: Antiviral activity against HIV1 RF infected in human MT2 cells assessed as inhibition of viral p24 antigen production after 4 days by ELISA; format: functional, organism-based; settings: Human immunodeficiency virus 1, RF, MT2, 96 h; how it was run: as §1
[8] = test system: Human immunodeficiency virus 1; test: Antiviral activity against HIV1 BaL infected in human PBMC assessed as inhibition of viral p24 antigen production after 4 days by ELISA; format: functional, organism-based; settings: Human immunodeficiency virus 1, BaL, 96 h
[9] = test system: Human immunodeficiency virus 1; test: Antiviral activity against HIV1 89.6 infected in human PBMC assessed as inhibition of viral p24 antigen production after 4 days by ELISA; format: functional, organism-based; settings: Human immunodeficiency virus 1, 89.6, 96 h
[10] = test system: Human immunodeficiency virus 1; test: Antiviral activity against azidothymidine-resistant HIV1 SF2 infected in human MT2 cells assessed as inhibition of viral p24 antigen production after 4 days by ELISA; format: functional, organism-based; settings: Human immunodeficiency virus 1, MT2, 96 h; how it was run: as §1
[11] = test system: Human immunodeficiency virus 1; test: Antiviral activity against protease-resistant HIV1 RF/L-323-12-3 infected in human MT2 cells assessed as inhibition of viral p24 antigen production after 4 days by ELISA; format: functional, organism-based; settings: Human immunodeficiency virus 1, RF/L-323-12-3, MT2, 96 h; how it was run: as §1
[12] = test system: Human immunodeficiency virus 1; test: Antiviral activity against HIV1 3B infected in human MT2 cells assessed as inhibition of viral p24 antigen production at 5 uM after 4 days by ELISA; format: functional, organism-based
[13] = test system: Human immunodeficiency virus 1; test: Antiviral activity against primary HIV1 isolate RU570 infected in human PBMC assessed as inhibition of viral p24 antigen production after 7 days by ELISA; settings: Human immunodeficiency virus 1, isolate RU570, 168 h
[14] = test system: Human immunodeficiency virus 1; test: Antiviral activity against primary HIV1 isolate BCF02 infected in human PBMC assessed as inhibition of viral p24 antigen production after 7 days by ELISA; settings: Human immunodeficiency virus 1, isolate BCF02, 168 h
[15] = test system: Human immunodeficiency virus 1; test: Antiviral activity against primary HIV1 isolate 94UG103 infected in human PBMC assessed as inhibition of viral p24 antigen production after 7 days by ELISA; settings: Human immunodeficiency virus 1, isolate 94UG103, 168 h
[16] = test system: Human immunodeficiency virus 1; test: Antiviral activity against primary HIV1 isolate 92US657 infected in human PBMC assessed as inhibition of viral p24 antigen production after 7 days by ELISA; settings: Human immunodeficiency virus 1, isolate 92US657, 168 h
[17] = test system: Human immunodeficiency virus 1; test: Antiviral activity against primary HIV1 isolate 93IN101 infected in human PBMC assessed as inhibition of viral p24 antigen production after 7 days by ELISA; settings: Human immunodeficiency virus 1, isolate 93IN101, 168 h
[18] = test system: Human immunodeficiency virus 1; test: Antiviral activity against primary HIV1 isolate 92UG024 infected in human PBMC assessed as inhibition of viral p24 antigen production after 7 days by ELISA; settings: Human immunodeficiency virus 1, isolate 92UG024, 168 h
[19] = test system: Human immunodeficiency virus 1; test: Antiviral activity against primary HIV1 isolate 93BR020 infected in human PBMC assessed as inhibition of viral p24 antigen production after 7 days by ELISA; settings: Human immunodeficiency virus 1, isolate 93BR020, 168 h
[20] = test system: Human immunodeficiency virus 1; settings: 3B, MT2, 1 ug/mL

Row | pIC50 [1] | SMILES | CC50 [2] | other results
1 | < 4.66 | Cc1ccc2[nH]c(=O)c(CN(Cc3ccco3)C(=O)c3ccc(S(N)(=O)=O)cc3)cc2c1 | – | –
2 | 5.04 | Cc1ccc2[nH]c(=O)c(CN(Cc3ccco3)C(=O)c3ccc(Cl)c(Cl)c3)cc2c1 | 70.7 µM | –
3 | 5.14 | Cc1cccc2cc(CN(Cc3ccco3)C(=O)c3ccccc3F)c(=O)[nH]c12 | > 64 µM | –
4 | < 4.41 | Cc1ccc2[nH]c(=O)c(CN(CC3CCCO3)C(=O)c3ccc(Cl)cc3)cc2c1 (stereo not given) | – | –
5 | 4.52 | Cc1cc(=O)n2c3ccccc3n(C[C@H](O)CN3CCOCC3)c2c1C#N | > 34.1 µM | –
6 | < 4.61 | COc1ccc(C(=O)N(Cc2ccco2)Cc2cc3cc(C)ccc3[nH]c2=O)cn1 | – | –
7 | < 4.63 | Cc1ccc2[nH]c(=O)c(CN(Cc3ccco3)C(=O)c3ccc(Cl)c(O)c3)cc2c1 | – | –
8 | 5.40 | Cc1cccc2cc(CN(Cc3ccco3)C(=O)c3ccccc3)c(=O)[nH]c12 | > 67.1 µM | –
9 | 5.57 | Cc1ccc(C(=O)N(Cc2ccco2)Cc2cc3cccc(C)c3[nH]c2=O)cc1 | 9.2 µM | –
10 | 5.44 | Cc1cccc2cc(CN(Cc3ccccc3)C(=O)c3cccc(Cl)c3)c(=O)[nH]c12 | > 60 µM | –
11 | < 4.79 | Cc1ccc(C(=O)N(Cc2ccco2)Cc2cc3ccc(C)cc3[nH]c2=O)cc1 | – | –
12 | < 4.58 | Cc1ccc2[nH]c(=O)c(CN(Cc3ccco3)C(=O)c3cnn(C)c3)cc2c1 | – | –
13 | 5.03 | Cc1ccc2[nH]c(=O)c(CN(Cc3ccco3)C(=O)c3ccccc3)cc2c1 | > 67.1 µM | –
14 | 4.93 | Cc1ccc2[nH]c(=O)c(CN(Cc3cccs3)C(=O)C3CCCCC3)cc2c1 | > 63.4 µM | –
15 | 5.19 | Cc1ccc(CN(Cc2cc3cc(C)ccc3[nH]c2=O)C(=O)c2ccco2)cc1 | > 19.8 µM | –
16 | < 4.89 | COc1ccc2[nH]c(=O)c(CN(Cc3ccco3)C(=O)c3ccc(Br)cc3)cc2c1 | – | –
17 | < 4.63 | Cc1ccc2[nH]c(=O)c(CN(Cc3ccco3)C(=O)c3ccc(O)c(Cl)c3)cc2c1 | – | –

The next lines start with the compound.

Row | SMILES | pIC50 [1] | CC50 [2] | other results
18 | CCc1ccc2[nH]c(=O)c(CN(Cc3ccco3)C(=O)c3cccs3)cc2c1 | 4.91 | > 127 µM | –
19 | CCc1ccc2[nH]c(=O)c(CN(Cc3ccco3)C(=O)c3ccccc3)cc2c1 | < 4.86 | – | –
20 | Cc1ccc2cc(CN(Cc3ccco3)C(=O)c3cccc(F)c3)c(=O)[nH]c2c1 | 4.91 | > 51.2 µM | –
21 | Cc1ccc2[nH]c(=O)c(CN(Cc3ccco3)C(=O)c3ccc(Cl)cc3)cc2c1 | 5.97 | – | inhibition [3]: Dose-dependent effect; Selectivity Index [4]: >60; pIC50 [5]: 5.54; pIC50 [6]: 5.61; pIC50 [7]: 5.79; pIC50 [8]: 5.37; pIC50 [9]: 5.21; pIC50 [10]: 5.24; pIC50 [11]: 5.93; inhibition [12]: Active; pIC50 [13]: 5.55; pIC50 [14]: 5.22; pIC50 [15]: 5.41; pIC50 [16]: 5.26; pIC50 [17]: 5.57; pIC50 [18]: 5.59; pIC50 [19]: 5.38
22 | Cc1ccc2[nH]c(=O)c(CN(Cc3ccc4c(c3)OCO4)C(=O)c3ccccc3)cc2c1 | 5.24 | > 117 µM | –
23 | Cc1ccc2[nH]c(=O)c(CN(Cc3ccco3)C(=O)c3ccc(Cl)c(N4CCCCC4)c3)cc2c1 | 5.15 | > 20.4 µM | –
24 | Cc1ccc2[nH]c(=O)c(CN(Cc3ccco3)C(=O)c3ccc(C#N)cc3)cc2c1 | < 4.60 | – | –
25 | Cc1ccc2[nH]c(=O)c(CN(Cc3cccs3)C(=O)c3ccccc3)cc2c1 | < 4.89 | – | –
26 | COc1ccc2[nH]c(=O)c(CN(Cc3ccco3)C(=O)c3ccc(C)cc3)cc2c1 | 5.10 | > 31 µM | –
27 | Cc1ccc2[nH]c(=O)c(CN(Cc3ccco3)C(=O)c3ccc(F)cc3)cc2c1 | < 4.59 | – | –
28 | Cc1ccc2cc(CN(Cc3ccco3)C(=O)c3ccccc3)c(=O)[nH]c2c1 | < 4.77 | – | –
29 | Cc1ccc2[nH]c(=O)c(CN(Cc3ccco3)C(=O)c3ccc(Br)cc3)cc2c1 | 5.67 | > 55.4 µM | –
30 | COc1ccc2nc(O)c(CN(Cc3ccco3)C(=O)c3ccccc3)cc2c1 | < 4.59 | – | –
31 | Cc1ccc2cc(CN(Cc3ccco3)C(=O)c3ccc(C(C)(C)C)cc3)c(=O)[nH]c2c1 | < 4.84 | – | –
32 | Cc1ccc2[nH]c(=O)c(CN(Cc3ccco3)C(=O)c3cccnc3)cc2c1 | < 4.78 | – | –
33 | COc1ccc(C(=O)N(Cc2ccco2)Cc2cc3ccc(C)cc3[nH]c2=O)cc1 | < 4.82 | – | –

Row | SMILES | pIC50 [1] | CC50 [2] | other results
34 | Cc1cccc2cc(CN(Cc3ccco3)C(=O)c3cccs3)c(O)nc12 | < 4.78 | > 66.1 µM | –
35 | Cc1ccc2[nH]c(=O)c(CN(Cc3ccco3)C(=O)c3ccc(N(C)C)cc3)cc2c1 | < 4.62 | – | –
36 | Cc1ccc2[nH]c(=O)c(CN(Cc3ccccc3)C(=O)c3ccco3)cc2c1 | 5.51 | > 67.1 µM | –
37 | Cc1ccc2[nH]c(=O)c(CN(Cc3cccs3)C(=O)c3cccs3)cc2c1 | 4.93 | > 64 µM | –
38 | Cc1ccc2[nH]c(=O)c(CN(Cc3ccco3)C(=O)C(F)(F)F)cc2c1 | < 4.56 | – | –
39 | Cc1ccc2[nH]c(=O)c(CN(Cc3ccco3)C(=O)c3ccc(F)c(Cl)c3)cc2c1 | 5.09 | > 23.5 µM | –
40 | Cc1ccc2[nH]c(=O)c(CN(Cc3ccco3)C(=O)c3cc(Cl)c(O)c(Cl)c3)cc2c1 | < 4.66 | – | –
41 | c1cc(CN2CCCNCCNCCCNCC2)ccc1CN1CCCNCCNCCCNCC1 | – | – | inhibition [20]: Active
42 | CCOc1ccc(C(=O)N(Cc2cccs2)Cc2cc3cc(C)ccc3[nH]c2=O)cc1 | 5.30 | 12.7 µM | –
43 | Cc1ccc2[nH]c(=O)c(CN(Cc3ccco3)C(=O)c3ccc(F)c(F)c3)cc2c1 | 5.33 | > 24.5 µM | –
44 | COc1ccc2[nH]c(=O)c(CN(Cc3cccs3)C(=O)C3CCCCC3)cc2c1 | 5.21 | > 48 µM | –
45 | COc1ccc2[nH]c(=O)c(CN(Cc3cccs3)C(=O)c3cccc(C)c3)cc2c1 | 5.10 | 25 µM | –
46 | Cc1ccccc1C(=O)N(Cc1ccco1)Cc1cc2cccc(C)c2[nH]c1=O | 5.37 | > 64.7 µM | –
47 | Cc1ccc2[nH]c(=O)c(CN(Cc3ccc(Cl)cc3)C(=O)c3cn4cccc(C)c4n3)cc2c1 | 5.03 | 44.5 µM | –
48 | Cc1ccc2[nH]c(=O)c(CN(Cc3ccco3)C(=O)CN3CCN(C)CC3)cc2c1 | < 4.61 | – | –
